Source: ChEMBL document CHEMBL4411319, “Discovery of Macrocyclic Inhibitors of Apurinic/Apyrimidinic Endonuclease 1” (J Med Chem, 2019)

Assays:
[1] = target: T1, DNA repair nuclease/redox regulator APEX1 (Homo sapiens, UniProt P27695); test: Inhibition of full length human APE1 assessed as reduction in endonuclease activity by measuring DNA cleavage of abasic sites using 6-FAM labelled two annealed oligonucleotides as AP site mimic substrate by fluorescence-based assay
Procedure, shortened: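 Purified full-length APE1 (0.25-1.25 nM) added at once to 50 nM annealed duplex: 5'-6-FAM-labelled AP-site-mimic strand paired with a quencher-labelled strand. Buffer 50 mM Tris, 1 mM MgCl2, 50 mM NaCl, pH 7.5. Compound in triplicate, 10-point 1:2 dilution from 100 μM. Fluorescence from cleavage read kinetically at five 1-min intervals. Reaction rate compared with DMSO vehicle.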

[2] = Induction of DNA damage in human ST8814 cells measuring tail DNA level at 100 uM after 1 hr in presence of MMS by comet assay (reference value: 16%); type: functional
Procedure, shortened: (§1)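 Malignant peripheral nerve sheath tumor ST8814 cells seeded at 130,000/well in DMEM + 10% FBS and grown overnight. Treated 1 h at 37 °C in Opti-MEM with compound (100 μM or EC30) alone or with 1.0 mM MMS. Trypsinized, then alkaline comet assay: lysis 60 min, unwinding at pH 13 for 20 min, electrophoresis at 1 V/cm for 30 min, SYBR Gold stain. Percent tail DNA averaged over 20 comets; two independent experiments.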

[3] = target: T1, DNA repair nuclease/redox regulator APEX1; test: Inhibition of APE1 in human ST8814 cells assessed as effect on MMS-induced DNA damage by measuring tail DNA level at 100 uM after 1 hr in presence of MMS by comet assay; type: cell-based; design: scale not given: the % may be the effect or the level left; procedure, shortened: as §1
[4] = Cytotoxicity against human Pa02C cells after 48 hrs by Alamar Blue-based assay; type: functional, cell-based
Procedure, shortened: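 Patient-derived pancreatic Pa02c cells, low passage, kept in DMEM with 10% FBS. Plated at 2000 cells/well on poly-D-lysine-coated plates and grown overnight at 37 °C, 5% CO2. Dosed in 5% FBS DMEM from 100 μM, 1:2 serial dilution, 5 points, with DMSO vehicle and drug-background wells. Grown 48 h, then fresh medium with 10% Alamar Blue for 4 h and fluorescence read. Background subtracted, normalized to media alone, mean with standard error.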

T1 sequence (P27695 whole entry): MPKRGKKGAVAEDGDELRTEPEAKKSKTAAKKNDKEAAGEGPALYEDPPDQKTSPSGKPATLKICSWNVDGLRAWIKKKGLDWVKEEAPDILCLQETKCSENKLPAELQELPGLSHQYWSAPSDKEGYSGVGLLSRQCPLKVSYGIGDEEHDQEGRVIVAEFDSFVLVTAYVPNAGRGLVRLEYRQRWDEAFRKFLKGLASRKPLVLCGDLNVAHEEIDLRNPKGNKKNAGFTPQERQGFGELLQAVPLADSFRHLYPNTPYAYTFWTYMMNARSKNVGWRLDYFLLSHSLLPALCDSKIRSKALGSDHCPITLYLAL

SMILES	inhibition [1]	Activity [2] [%]	Activity [3] [%]	IC50 [1] [µM]	EC50 [4] [µM]
Cc1ccc(S(=O)(=O)n2cccc2[C@@H]2NC(=O)[C@H](Cc3c[nH]c4ccccc34)NC(=O)C(c3ccccc3)CCOC(=O)C/C=C/[C@@H]2C)cc1 (stereo partly specified)	Dose-dependent effect				
CC(=O)Nc1sc2c(c1-c1nc3ccccc3s1)CCN(C(C)C)C2		17	34		
Cc1ccc(S(=O)(=O)n2cccc2[C@@H]2NC(=O)[C@H](Cc3c[nH]c4ccccc34)NC(=O)C[C@@H](CCc3ccccc3)NC(=O)C/C=C/[C@@H]2C)cc1		12	54	2.7	> 100
Cc1ccc([C@@H]2CC(=O)N[C@@H](Cc3c[nH]c4ccccc34)C(=O)N[C@@H](c3cccn3S(=O)(=O)c3ccc(C)cc3)[C@@H](C)/C=C/CC(=O)N2)cc1		20	40	2.5	> 100
C[C@H]1/C=C/CC(=O)OCCCCC(=O)N[C@@H](Cc2c[nH]c3ccccc23)C(=O)N[C@H]1c1ccccc1				63.5	> 50
Cc1ccc(S(=O)(=O)n2cccc2[C@@H]2NC(=O)[C@H](Cc3c[nH]c4ccccc34)NC(=O)CCCCOC(=O)C/C=C/[C@@H]2C)cc1		26	27	9.3	> 100
Cc1ccc(S(=O)(=O)n2cccc2[C@@H]2NC(=O)[C@H](Cc3c[nH]c4ccccc34)NC(=O)C[C@@H](Cc3ccc(Cl)cc3)NC(=O)C/C=C/[C@@H]2C)cc1				1.9	> 100
Cc1ccc(S(=O)(=O)n2cccc2[C@@H]2NC(=O)[C@H](Cc3c[nH]c4ccccc34)NC(=O)C[C@@H](c3ccc(F)cc3)NC(=O)C/C=C/[C@@H]2C)cc1				5.7	> 100
Cc1ccc(S(=O)(=O)n2cccc2[C@@H]2NC(=O)[C@H](Cc3c[nH]c4ccccc34)NC(=O)C[C@@H](c3cccc(C(F)(F)F)c3)NC(=O)C/C=C/[C@@H]2C)cc1				52.6	6.7
Cc1ccc(S(=O)(=O)n2cccc2[C@@H]2NC(=O)[C@H](Cc3c[nH]c4ccccc34)NC(=O)C[C@H](CCc3ccccc3)NC(=O)C/C=C/[C@@H]2C)cc1				2.6	> 100
C[C@H]1/C=C/CC(=O)N[C@H](c2ccc(C(F)(F)F)cc2)CC(=O)N[C@@H](Cc2c[nH]c3ccccc23)C(=O)N[C@H]1c1ccccc1		12	67	26.5	58.5
C[C@H]1/C=C/CC(=O)N[C@H](c2ccc(F)cc2)CC(=O)N[C@@H](Cc2c[nH]c3ccccc23)C(=O)N[C@H]1c1ccccc1				55.1	36.2
Cc1ccc(S(=O)(=O)n2cccc2[C@@H]2NC(=O)[C@H](Cc3c[nH]c4ccccc34)NC(=O)C[C@@H](c3ccc(C(F)(F)F)cc3)NC(=O)C/C=C/[C@@H]2C)cc1		18	95	1.3	> 100
Cc1ccc(S(=O)(=O)n2cccc2[C@@H]2NC(=O)[C@H](Cc3c[nH]c4ccccc34)NC(=O)CCCCNC(=O)C/C=C/[C@@H]2C)cc1				> 50	> 100
Cc1ccc(S(=O)(=O)n2cccc2[C@@H]2NC(=O)[C@H](Cc3c[nH]c4ccccc34)NC(=O)C(Oc3ccc(C(F)(F)F)cc3)CCOC(=O)C/C=C/[C@@H]2C)cc1 (stereo partly specified)	Dose-dependent effect			2.5	
Cc1ccc(S(=O)(=O)n2cccc2[C@@H]2NC(=O)[C@H](Cc3c[nH]c4ccccc34)NC(=O)C[C@@H](c3ccc(Cl)cc3)NC(=O)C/C=C/[C@@H]2C)cc1				12.1	> 100
Cc1ccc(S(=O)(=O)n2cccc2[C@@H]2NC(=O)[C@H](Cc3c[nH]c4ccccc34)NC(=O)C(Oc3ccccc3)CCOC(=O)C/C=C/[C@@H]2C)cc1 (stereo partly specified)	Dose-dependent effect				
Cc1ccc(S(=O)(=O)n2cccc2[C@@H]2NC(=O)[C@H](Cc3c[nH]c4ccccc34)NC(=O)CCCOC(=O)C/C=C/[C@@H]2C)cc1				10.6	> 100
Cc1ccc(S(=O)(=O)n2cccc2[C@@H]2NC(=O)[C@H](Cc3c[nH]c4ccccc34)NC(=O)CCNC(=O)C/C=C/[C@@H]2C)cc1		12	96	33.2	58.4
C[C@H]1/C=C/CC(=O)N[C@H](c2ccc(Cl)cc2)CC(=O)N[C@@H](Cc2c[nH]c3ccccc23)C(=O)N[C@H]1c1ccccc1				> 100	22
C[C@H]1/C=C/CC(=O)OCCC(Oc2ccc3c(c2)OCO3)C(=O)N[C@@H](Cc2c[nH]c3ccccc23)C(=O)N[C@H]1c1ccccc1 (stereo partly specified)	Dose-dependent effect			1.8	
C[C@H]1/C=C/CC(=O)OCCCC(=O)N[C@@H](Cc2c[nH]c3ccccc23)C(=O)N[C@H]1c1ccccc1				> 100	> 100
Cc1ccc(S(=O)(=O)n2cccc2[C@@H]2NC(=O)[C@H](Cc3c[nH]c4ccccc34)NC(=O)CCCNC(=O)C/C=C/[C@@H]2C)cc1				29.2	35
